Experimental data of several laboratories.
Lines come from different studies, so protocols differ.
Target: Sodium-dependent noradrenaline transporter (SLC6A2, Homo sapiens, UniProt P23975)

| SMILES | assay | test system | setting | inhibition |
| --- | --- | --- | --- | --- |
| O=C(Nc1cccnn1)N1CCN([C@@H]2CCOc3cc(C(F)(F)F)ccc32)CC1 | ligand displacement |  | 20 µM | 15% |
| COc1ccc(C(CN(C)C)C2(O)CCCCC2)cc1 (stereo not drawn) | transporter uptake, inhibitor | HEK293 | 1 µM | 28.8% |
| CS(=O)(=O)N1CCCC(NC(=O)[C@H](CCC2CCCCC2)NC(=O)c2ccc(CNC(=O)c3cnc4ccccn34)cc2)C1 (stereo partly drawn) | cell-free assay |  | 10 µM | 3% |
| COc1ccc(S(=O)(=O)N2CCCCC2)cc1C | ligand displacement, radioligand |  | 10 µM | < 30% |
| CC(C)(C)c1ccc(C(=O)Nc2cc(Cl)c(-c3ccccc3)cc2C(=O)O)cc1 | ligand displacement, radioligand |  | 10 µM | 91% |
| CC(C)N1CCC[C@H]1CNC(=O)c1cn(C2CCCC2)c(=O)c2c1c1ccccc1n2C | ligand displacement, radioligand |  | 10 µM | 28% |
| Clc1ccc2c(C3CCN(CCc4c[nH]c5ccccc45)CC3)c[nH]c2c1 | ligand displacement, radioligand |  | 10 µM | 90% |
| CCN(CC)CCCC[C@H](NC(=O)[C@H](CC(C)C)NC(=O)[C@H](C)NC(=O)[C@H](Cc1ccccc1)NC(=O)c1ccc(C(C)(C)C)cc1)C(=O)N[C@@H](CO)C(=O)OC | ligand displacement, radioligand |  | 10 µM | -13% |
| Fc1ccc(C(OCCN2CCN(CCCc3ccccc3)CC2)c2ccc(F)cc2)cc1 | transporter uptake, inhibitor | HEK293 | 1 µM | 89.9% |
| Cc1noc([C@H]2C[C@@H](c3ccc(C(F)(F)F)cc3)CN(C(=O)N3CCS(=O)(=O)C3)C2)n1 | cell-free assay |  | 10 µM | -20.2% |
| COCc1c(-c2cc3cc(C)cc(OC)c3s2)c2c(N)ncnn2c1CN1CCNC(=O)C1 | ligand displacement, radioligand |  | 10 µM | 47% |
| CN(CCN1CCC(OC(=O)Nc2ccccc2-c2ccccc2)CC1)C(=O)c1ccc(CN2CCC(C(N)=O)CC2)cc1 | ligand displacement, radioligand |  | 1 µM | 1% |
